The values below come from ChEMBL document CHEMBL1806356, “Synthesis, characterization and antimicrobial studies of some new pyrazole incorporated imidazole derivatives” (Eur J Med Chem, 2011).

The subject of series [1] is Escherichia coli. As to the kind of experiment: Antibacterial activity against Escherichia coli ATCC 25922 assessed as zone of inhibition at 1000 ug/ml after 24 hrs by agar diffusion method. The note with it: ATCC 25922, 24 h, read-out: IZ. It is filed as functional. Summed up:
(§1)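 Well diffusion on Mueller-Hinton agar seeded with 24 h old bacterial cultures. Test compounds were dissolved in DMSO at 1 and 0.5 mg/mL and added to labeled wells. Plates were incubated 24 h at 37 °C. The inhibition zone around each well was measured in mm. Triplicate experiments, standard deviation calculated.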

The test system of series [2] is Escherichia coli. As to the kind of experiment: Antibacterial activity against Escherichia coli ATCC 25922 assessed as zone of inhibition at 500 ug/ml after 24 hrs by agar diffusion method. It is filed as functional. Particulars: ATCC 25922, 24 h, read-out: IZ. The essentials:
as §1

Series [3] relates to Staphylococcus aureus. As to the kind of experiment: Antibacterial activity against Staphylococcus aureus assessed as zone of inhibition at 1000 ug/ml after 24 hrs by agar diffusion method. In kind it is functional. Particulars: read-out: IZ. Summed up: as §1
In series [4] the test system is Staphylococcus aureus. As to the kind of experiment: Antibacterial activity against Staphylococcus aureus assessed as zone of inhibition at 500 ug/ml after 24 hrs by agar diffusion method. It is filed as functional. The note with it: read-out: IZ. The essentials:
as §1

For series [5], the system named is Bacillus subtilis. As to the kind of experiment: Antibacterial activity against Bacillus subtilis assessed as zone of inhibition at 1000 ug/ml after 24 hrs by agar diffusion method. In kind it is functional. Particulars: read-out: IZ. Summed up:
as §1

The test system of series [6] is Bacillus subtilis. The series is described as follows: Antibacterial activity against Bacillus subtilis assessed as zone of inhibition at 500 ug/ml after 24 hrs by agar diffusion method. In kind it is functional. Particulars: read-out: IZ. The essentials: as §1
In series [7] the test system is Salmonella typhimurium. The series is described as follows: Antibacterial activity against Salmonella Typhimurium assessed as zone of inhibition at 1000 ug/ml after 24 hrs by agar diffusion method. The note with it: Salmonella enterica, read-out: IZ. It is filed as functional, Salmonella enterica subsp. enterica serovar Typhimurium. Summed up: as §1
The subject of series [8] is Salmonella typhimurium. The series is described as follows: Antibacterial activity against Salmonella Typhimurium assessed as zone of inhibition at 500 ug/ml after 24 hrs by agar diffusion method. Particulars: Salmonella enterica, read-out: IZ. In kind it is functional, Salmonella enterica subsp. enterica serovar Typhimurium. The essentials:
as §1

Series [9] deals with Clostridium perfringens. The series is described as follows: Antibacterial activity against Clostridium perfringens assessed as zone of inhibition at 1000 ug/ml after 24 hrs by agar diffusion method. It is filed as functional. The note with it: read-out: IZ. The essentials:
(§2)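 Well diffusion on Mueller-Hinton agar seeded with 24 h old cultures. Compounds dissolved in DMSO at 1 and 0.5 mg/mL and added to wells punched with a sterile cork borer, with a DMSO-only control. Plates incubated 24 h at 37 °C. Read-out was the inhibition zone in mm, run in triplicate, standard deviation calculated.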

In series [10] the test system is Clostridium perfringens. The series is described as follows: Antibacterial activity against Clostridium perfringens assessed as zone of inhibition at 500 ug/ml after 24 hrs by agar diffusion method. It is filed as functional. The note with it: read-out: IZ. The essentials:
as §2

The test system of series [11] is Pseudomonas aeruginosa. The series is described as follows: Antibacterial activity against Pseudomonas aeruginosa ATCC 27853 assessed as zone of inhibition at 1000 ug/ml after 24 hrs by agar diffusion method. It is filed as functional. The note with it: ATCC 27853, 24 h, read-out: IZ. The essentials:
as §1

Series [12] deals with Pseudomonas aeruginosa. As to the kind of experiment: Antibacterial activity against Pseudomonas aeruginosa ATCC 27853 assessed as zone of inhibition at 500 ug/ml after 24 hrs by agar diffusion method. Particulars: ATCC 27853, 24 h, read-out: IZ. In kind it is functional. The essentials:
as §1

Series [13] has as its system Candida albicans. As to the kind of experiment: Antifungal activity against Candida albicans at 1000 ug/ml after 72 hrs by agar diffusion method by agar diffusion method. It is filed as functional. Particulars: read-out: DIZ. Summed up: (§3)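 Fungal spores were suspended in normal saline (one loopful in 3 mL) and lawned on agar plates. Wells were punched with a sterile cork borer and loaded with test compound in DMSO at the different concentrations. A DMSO solvent control was included. Petri dishes were prepared in triplicate and held at 25 °C for 72 h.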

Series [14] deals with Candida albicans. The series is described as follows: Antifungal activity against Candida albicans at 500 ug/ml after 72 hrs by agar diffusion method. In kind it is functional. The note with it: read-out: DIZ. The essentials: as §3
The test system of series [15] is Nannizzia gypsea. As to the kind of experiment: Antifungal activity against Microsporum gypseum at 1000 ug/ml after 72 hrs by agar diffusion method. In kind it is functional. The note with it: read-out: DIZ. The essentials:
as §3

The subject of series [16] is Nannizzia gypsea. As to the kind of experiment: Antifungal activity against Microsporum gypseum at 500 ug/ml after 72 hrs by agar diffusion method. In kind it is functional. The note with it: read-out: DIZ. Summed up: as §3
Series [17] deals with Aspergillus flavus. As to the kind of experiment: Antifungal activity against Aspergillus flavus at 1000 ug/ml after 72 hrs by agar diffusion method. Particulars: read-out: DIZ. It is filed as functional. The essentials:
as §3

The test system of series [18] is Aspergillus flavus. As to the kind of experiment: Antifungal activity against Aspergillus flavus at 500 ug/ml after 72 hrs by agar diffusion method. The note with it: read-out: DIZ. It is filed as functional. Summed up:
as §3

For series [19], the system named is Aspergillus niger. The series is described as follows: Antifungal activity against Aspergillus niger at 1000 ug/ml after 72 hrs by agar diffusion method. It is filed as functional. The note with it: read-out: DIZ. Summed up:
as §3

The test system of series [20] is Aspergillus niger. As to the kind of experiment: Antifungal activity against Aspergillus niger at 500 ug/ml after 72 hrs by agar diffusion method. In kind it is functional. The note with it: read-out: DIZ. Summed up: as §3
Series [21] relates to Trichophyton rubrum. As to the kind of experiment: Antifungal activity against Trichophyton rubrum at 1000 ug/ml after 72 hrs by agar diffusion method. In kind it is functional. The note with it: read-out: DIZ. The essentials: as §3
The subject of series [22] is Trichophyton rubrum. As to the kind of experiment: Antifungal activity against Trichophyton rubrum at 500 ug/ml after 72 hrs by agar diffusion method. It is filed as functional. The note with it: read-out: DIZ. The essentials: as §3
Series [23] concerns Mus musculus. As to the kind of experiment: Toxicity in Swiss albino mouse assessed as mortality at 1000 to 3000 mg/kg, po administered as single dose measured at 4th to 24th hrs. The note with it: in vivo. It is filed as organism-based. On the set-up: dose 1000-3000 mg/kg, route oral. The essentials:
(§4)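 Single oral dose of 1000 to 3000 mg/kg, given as a fine suspension in double distilled water with Tween 80. Animals housed under a light/dark cycle. Toxic symptoms and behavioural changes were observed continuously at 4, 8, 12 and 24 h, and onset was recorded. Deaths were also recorded.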

Series [24] has as its system Mus musculus. The series is described as follows: Toxicity in Swiss albino mouse assessed as behavioral changes at 1000 to 3000 mg/kg, po administered as single dose measured at 4th to 24th hrs. It is filed as organism-based. On the set-up: dose 1000-3000 mg/kg, route oral. Particulars: in vivo. The essentials:
as §4

With `COC(=O)/C=C1/C(=O)NC(=S)N1/N=C/c1c[nH]nc1-c1ccc(SC)cc1`, the zone of inhibition at 1000 µg/mL with Escherichia coli [1] is 12 mm; in the series with Staphylococcus aureus [3] it was 6 mm; with Bacillus subtilis [5] it was 10 mm; in the series with Salmonella typhimurium [7], 12 mm; in the series with Clostridium perfringens [9], 16 mm; with Pseudomonas aeruginosa [11], 16 mm. The zone of inhibition at 1000 µg/mL was 5 mm in the series with Candida albicans [13]; 5 mm with Nannizzia gypsea [15]; 7 mm in the series with Aspergillus flavus [17]; 10 mm in the series on Aspergillus niger [19]; 16 mm with Trichophyton rubrum [21]. Besides, the zone of inhibition at 500 µg/mL was determined as 9 mm in the series with Escherichia coli [2]; 5 mm with Staphylococcus aureus [4]; 9 mm with Bacillus subtilis [6]; 11 mm in the series with Salmonella typhimurium [8]; 15 mm in the series with Clostridium perfringens [10]; 15 mm in the series on Pseudomonas aeruginosa [12]. The zone of inhibition at 500 µg/mL with Candida albicans [14] turned out to be 4 mm; in the series on Nannizzia gypsea [16], 4 mm; with Aspergillus flavus [18], 6 mm; with Aspergillus niger [20] it was 9 mm; with Trichophyton rubrum [22], 15 mm. Further, the Activity entry in the series with Mus musculus [23] and in the series with Mus musculus [24] was “Non-toxic” each time.
For the compound `Cc1ccc(-c2n[nH]cc2-c2nc(-c3ccc(Br)cc3)c(-c3ccc(Br)cc3)[nH]2)cc1`, the zone of inhibition at 1000 µg/mL worked out at 4 mm in the series on Escherichia coli [1]; 3 mm in the series on Staphylococcus aureus [3]; 4 mm in the series with Bacillus subtilis [5]; 4 mm in the series with Salmonella typhimurium [7]; 3 mm in the series with Clostridium perfringens [9]; 2 mm with Pseudomonas aeruginosa [11]. The zone of inhibition at 1000 µg/mL was determined as 4 mm in the series on Candida albicans [13]; 2 mm with Nannizzia gypsea [15]; 3 mm in the series with Aspergillus flavus [17]; 3 mm in the series with Aspergillus niger [19]; 3 mm in the series on Trichophyton rubrum [21]. Moreover, the zone of inhibition at 500 µg/mL in the series with Escherichia coli [2] stood at 3 mm; in the series with Staphylococcus aureus [4], 2 mm; in the series on Bacillus subtilis [6] it was 3 mm; in the series on Salmonella typhimurium [8] it was 3 mm; with Clostridium perfringens [10], 2 mm; with Pseudomonas aeruginosa [12], 1 mm. For the same compound, the zone of inhibition at 500 µg/mL is 3 mm in the series with Candida albicans [14]; 1 mm with Nannizzia gypsea [16]; 2 mm in the series on Aspergillus flavus [18]; 2 mm with Aspergillus niger [20]; 2 mm in the series on Trichophyton rubrum [22].
As for `Clc1cc(-c2n[nH]cc2-c2nc(-c3ccc(Br)cc3)c(-c3ccc(Br)cc3)[nH]2)c(Cl)s1`, the zone of inhibition at 1000 µg/mL with Escherichia coli [1] worked out at 4 mm; in the series with Staphylococcus aureus [3] it was 3 mm; with Bacillus subtilis [5], 2 mm; in the series with Salmonella typhimurium [7] it was 2 mm; in the series with Clostridium perfringens [9], 5 mm; in the series with Pseudomonas aeruginosa [11] it was 4 mm. The zone of inhibition at 1000 µg/mL amounted to 6 mm in the series on Candida albicans [13]; 3 mm in the series with Nannizzia gypsea [15]; 4 mm with Aspergillus flavus [17]; 4 mm in the series with Aspergillus niger [19]; 6 mm in the series with Trichophyton rubrum [21]. The zone of inhibition at 500 µg/mL with Escherichia coli [2] amounted to 3 mm; in the series with Staphylococcus aureus [4], 2 mm; in the series on Bacillus subtilis [6], 1 mm; in the series on Salmonella typhimurium [8] it was 1 mm; with Clostridium perfringens [10], 4 mm; in the series on Pseudomonas aeruginosa [12], 3 mm. Also, the zone of inhibition at 500 µg/mL was determined as 5 mm with Candida albicans [14]; 2 mm in the series with Nannizzia gypsea [16]; 3 mm in the series with Aspergillus flavus [18]; 3 mm in the series on Aspergillus niger [20]; 5 mm in the series with Trichophyton rubrum [22].
